In ChEMBL document CHEMBL1133671, “Synthesis and SAR of new 5-phenyl-3-ureido-1,5-benzodiazepines as cholecystokinin-B receptor antagonists” (J Med Chem, 2000):

Experiments:
[1] = molecular target: T1, Cholecystokinin receptor type A (Rattus norvegicus, UniProt P30551); assay: In vitro inhibition of binding of [3H]pCCK-8 against Cholecystokinin type A receptor of rat pancreatic membranes; assay type: cell membranes, Membrane
T1 sequence (P30551 whole entry): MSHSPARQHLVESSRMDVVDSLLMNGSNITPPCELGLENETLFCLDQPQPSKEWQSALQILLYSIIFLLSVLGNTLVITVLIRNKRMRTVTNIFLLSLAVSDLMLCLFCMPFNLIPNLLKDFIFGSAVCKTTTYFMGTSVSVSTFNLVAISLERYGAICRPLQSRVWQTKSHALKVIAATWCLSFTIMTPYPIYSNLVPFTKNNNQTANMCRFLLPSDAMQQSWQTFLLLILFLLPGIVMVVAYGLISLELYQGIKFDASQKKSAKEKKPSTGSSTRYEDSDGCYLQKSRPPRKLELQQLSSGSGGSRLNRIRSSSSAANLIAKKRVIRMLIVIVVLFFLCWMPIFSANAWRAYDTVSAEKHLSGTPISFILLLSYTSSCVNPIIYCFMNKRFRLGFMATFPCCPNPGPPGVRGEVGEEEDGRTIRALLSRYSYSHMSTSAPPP
Outline: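 Radioligand displacement of [3H]CCK-8S from membranes: rat pancreas for the CCK-A receptor and guinea-pig cerebral cortex for the CCK-B receptor, using slightly modified published methods. Values are means of n experiments.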

[2] = organism: Cavia porcellus; assay: Selectivity factor between CCK-B and CCK-A receptors

Row | Compound | Ki [1] [nM] | Ratio [2]
1 | CC(C)(C)CCN1C(=O)C(NC(=O)Nc2ccccc2)C(=O)N(c2ccccc2F)c2ccccc21 (racemic) | 70.8 | 74
2 | CSc1cccc(NC(=O)NC2C(=O)N(CCC(C)(C)C)c3ccccc3N(c3ccccc3F)C2=O)c1 (racemic) | 11.7 | 16
3 | CN(C)c1cccc(NC(=O)NC2C(=O)N(CCC(C)(C)C)c3ccccc3N(c3ccccc3F)C2=O)c1 (racemic) | 19.5 | 32
4 | CC(C)CC(C)N1C(=O)C(NC(=O)Nc2ccccc2)C(=O)N(c2ccccc2)c2ccccc21 (racemic) | 115 | 55
5 | O=C(Nc1ccccc1)NC1C(=O)N(CCC23C[C@H]4C[C@@H](C2)C[C@@H](C3)C4)c2ccccc2N(c2ccccc2)C1=O (mixture of isomers) | 219 | 6
6 | CC(C)CCN1C(=O)C(NC(=O)Nc2ccccc2)C(=O)N(c2ccccc2F)c2ccccc21 (racemic) | 195 | 25
7 | CC(C)CCN1C(=O)C(NC(=O)Nc2cccc(N(C)C)c2)C(=O)N(c2ccccc2F)c2ccccc21 (racemic) [listing 1 of 2 here] | 126 | 
8 | O=C(Nc1ccccc1)NC1C(=O)N(CC2[C@H]3C[C@@H]4C[C@@H](C[C@H]2C4)C3)c2ccccc2N(c2ccccc2)C1=O (mixture of isomers) | 83.2 | 48
9 | CC(C)C(C)CN1C(=O)C(NC(=O)Nc2ccccc2)C(=O)N(c2ccccc2)c2ccccc21 (racemic) | 123 | 110
10 | CN(C)c1ccc(NC(=O)NC2C(=O)N(CCC3CCCC3)c3ccccc3N(c3ccccc3F)C2=O)cc1 (racemic) | 661 | 141
11 | CC(C)(C)CCN1C(=O)C(NC(=O)Nc2ccccc2)C(=O)N(c2ccccc2)c2ccccc21 (racemic) | 112 | 166
12 | CN(C)c1cccc(NC(=O)NC2C(=O)N(CCC3CCCC3)c3ccccc3N(c3ccccc3F)C2=O)c1 (racemic) | 47.9 | 71
13 | CC(C)CCN1C(=O)C(NC(=O)Nc2cccc(N(C)C)c2)C(=O)N(c2ccccc2F)c2ccccc21 (racemic) [listing 2 of 2 here] |  | 501
14 | CC(O)C(O)Nc1cccc(NC(=O)NC2C(=O)N(CC34C[C@H]5C[C@@H](C3)C[C@@H](C4)C5)c3ccccc3N(c3ccccc3)C2=O)c1 (mixture of isomers) |  | 575
15 | O=C(O)CCCOc1ccc(NC(=O)NC2C(=O)N(CC34C[C@H]5C[C@@H](C3)C[C@@H](C4)C5)c3ccccc3N(c3ccccc3)C2=O)cc1 (single isomer, unassigned; (+)) | > 10000 | > 2630
16 | O=C(Nc1cccc(O)c1)NC1C(=O)N(CC23C[C@H]4C[C@@H](C2)C[C@@H](C3)C4)c2ccccc2N(c2ccccc2)C1=O (single isomer, unassigned; (+)) | 1580 | 550
17 | Nc1cccc(NC(=O)NC2C(=O)N(CC34C[C@H]5C[C@@H](C3)C[C@@H](C4)C5)c3ccccc3N(c3ccccc3)C2=O)c1 (single isomer, unassigned; (+)) | 4070 | 13800
18 | CC(O)C(O)Nc1cccc(NC(=O)NC2C(=O)N(CC34C[C@H]5C[C@@H](C3)C[C@@H](C4)C5)c3ccccc3N(c3ccccc3)C2=O)c1 (single isomer, unassigned; (+)) [listing 1 of 2 here] | 7410 | 
19 | CC(C)CCN1C(=O)C(NC(=O)Nc2cccc(N(C)C)c2)C(=O)N(c2ccccc2F)c2ccccc21 (single isomer, unassigned; (+)) [listing 1 of 2 here] | 200 | 
20 | O=C(Nc1cccc(C(=O)OCCN2CCOCC2)c1)NC1C(=O)N(CC23C[C@H]4C[C@@H](C2)C[C@@H](C3)C4)c2ccccc2N(c2ccccc2)C1=O (single isomer, unassigned; (+)) | 339 | 603
21 | O=C(Nc1cccc(CO)c1)NC1C(=O)N(CC23C[C@H]4C[C@@H](C2)C[C@@H](C3)C4)c2ccccc2N(c2ccccc2)C1=O (single isomer, unassigned; (+)) | 2140 | 12000
22 | CC(C)CCN1C(=O)C(NC(=O)Nc2cccc(N(C)C)c2)C(=O)N(c2ccccc2F)c2ccccc21 (single isomer, unassigned; (+)) [listing 2 of 2 here] |  | 933
23 | CC(O)C(O)Nc1cccc(NC(=O)NC2C(=O)N(CC34C[C@H]5C[C@@H](C3)C[C@@H](C4)C5)c3ccccc3N(c3ccccc3)C2=O)c1 (single isomer, unassigned; (+)) [listing 2 of 2 here] |  | 11000
24 | O=C(Nc1ccccc1)NC1C(=O)N(CC23C[C@H]4C[C@@H](C2)C[C@@H](C3)C4)c2ccccc2N(c2ccccc2)C1=O (single isomer, unassigned; (-)) | 479 | 
25 | CC(C)CCN1C(=O)C(NC(=O)Nc2cccc(N(C)C)c2)C(=O)N(c2ccccc2F)c2ccccc21 (single isomer, unassigned; (-)) [listing 1 of 2 here] | 72.4 | 
26 | CC(C)CCN1C(=O)C(NC(=O)Nc2cccc(N(C)C)c2)C(=O)N(c2ccccc2F)c2ccccc21 (single isomer, unassigned; (-)) [listing 2 of 2 here] |  | 39
